The RNAGym collection of RNA variant scans (doi:10.1126/science.aae0568)
Fewer inactive variants are shown than the library holds.

B1: tRNA (parent)
chain: GUUCCGUUGGCGUAAUGGUAACGCGUCUCCCUCCUAAGGAGAAGACUGCGGGUUCGAGUCCCGUACGGAACG

Variants of: B1
Assay: yeast fitness relative to wild type (ratio to wild type); higher = fitter; tRNA-Arg(CCU), competitive growth, 37 C, YPD
Method in brief: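 Amplicons of the tRNA-Arg(CCU) gene were sequenced, 100-nucleotide paired-end, from the start population and from each end population of a pooled yeast competition. The competition, in six parallel replicates, lasted 24 hours in YPD at 37°C. Fitness relative to wild type was calculated from changes in genotype frequencies. Genotypes had to have ≥ 100 starting reads, and estimates < 0.5 were set to 0.5.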

Variant | yeast fitness
GUUCCGUUGGCGUAAUGGUAACGCGUCUCCCUCCUAAGGUGAAGACUGCGGGUUCGUGUCCCGUACGGAACG | 0.837
GUUCCGUUGGCGUAAUGGUAACGCGUCUCCCUCCUAAGGUGAAGACUGCGGGUUCGACUCCCGUACGGAACG | 0.945
GUUCCGUUGGCGUAAUGGUAACGCGUCUCCCUCCUAAGGUGAAGACUGCGGGUUCGAGUCCCGUGCGGAACG | 1.01
GUUCCGUUGGCGUAAUGGUAACGCGUCUCCCUCCUAAGGCGAAGACUGCGGGUUAGAGUCCCGUACGGAACG | 0.556
GUUCCGUUGGCGUAAUGGUAACGCGUCUCCCUCCUAAGGUGAACACUGCGGGGUCGAGUCCCGUACGGAACG | ≤ 0.5
GUUCCGUUGGCGUAAUGGUAACGCGUCUCCCUCCUAAGGCGUCGACUACGGGUUCGAGUCCCGUACGGAACG | 0.55
GUUCCGUUGGCGUAAUGGUAACGCGUCUCCCUCCUAAGGCGAAGACUCCGGGUUCGAGUCCCGUACGGAACG | 0.684
GUUCCGUUGGCGUAAUGGUAACGCGUCUCCCUCCUAAGGCGAAGACUGCGGGUUCGAAUCCCGUACGGAACG | 0.962
GUUCCGUUGGCGUAAUGGUAACGCGUCUCCCUCCUAAGGUGAAGACUGGGGGUUCCAGUCCCGUACGGAACG | ≤ 0.5
GUUCCGUUGGCGUAAUGGUAACGCGUCUCCCUCCUAAGGCGAAGACUGCGGGUUCGGGUCGCGUACGGAACG | ≤ 0.5
GUUCCGUUGGCGUAAUGGUAACGCGUCUCCCUCCUAAGGCGAAGACUGCGGGUUCGGGUCUCGUACGGAACG | 0.573
GUUCCGUUGGCGUAAUGGUAACGCGUCUCCCUCCUAAGGGGAAGACUGCGGGUCCGAGUCCCGUACGCAACG | ≤ 0.5
GUUCCGUUGGCGUAAUGGUAACGCGUCUCCCUCCUAAGGCGAAGACUGCAGGUUCGAGUCCCGUACGGAACG | 0.619
GUUCCGUUGGCGUAAUGGUAACGCGUCUCCCUCCUAAGCAGAAGACUGCGGGCUCGAGUCCCGUACGGAACG | 0.747
GUUCCGUUGGCGUAAUGGUAACGCGUCUCCCUCCUAAGGUGAAGUCUACGGGUUCGAGUCCCGUACGGAACG | 0.998
GUUCCGUUGGCGUAAUGGUAACGCGUCUCCCUCCUAAGGCGAAGACAGCGGGUUCGAGUCCCGUACGGGACG | 0.54
GUUCCGUUGGCGUAAUGGUAACGCGUCUCCCUCCUAAGGGGAAGACUGCGGGUUCGAGUCCUGUCAGGAACG | ≤ 0.5
GUUCCGUUGGCGUAAUGGUAACGCGUCUCCCUCCUAAGGCGAAGACUGCGGGUUCGAGUCCCGUACGGAUCG | 0.797
GUUCCGUUGGCGUAAUGGUAACGCGUCUCCCUCCUAAGGUGAAGACUGCGGGUUCCAGUCCCGUACGGAACG | 0.651

Variant | yeast fitness
GUUCCGUUGGCGUAAUGGUAACGCGUCUCCCUCCUAAGGGGAAGACUGCGGGUUCGAGUCCCGCACGGAACG | 0.972
GUUCCGUUGGCGUAAUGGUAACGCGUCUCCCUCCUAAGGUGAAGACUACGGGUUCGAGUACCGCACGGCACG | ≤ 0.5
GUUCCGUUGGCGUAAUGGUAACGCGUCUCCCUCCUAAGGGGAAGACUGCGCGUUCGUGUCCCGUACGGAACG | ≤ 0.5
GUUCCGUUGGCGUAAUGGUAACGCGUCUCCCUCCUAAGGGGAAGACUGCGGGUUCGAGUCCCAUACAGAACG | ≤ 0.5
GUUCCGUUGGCGUAAUGGUAACGCGUCUCCCUCCUAAGCAGAAGACCGCGGGUUCGCGUCACGCACGGAACG | ≤ 0.5
GUUCCGUUGGCGUAAUGGUAACGCGUCUCCCUCCUAAGGCGAAGACUCCGGGUUCGAGUCCCGUACGGCACG | 0.57
GUUCCGUUGGCGUAAUGGUAACGCGUCUCCCUCCUAAGGCGAAGACUGCGGGUUAGAGUCCCGUAAGGAACG | 0.578
GUUCCGUUGGCGUAAUGGUAACGCGUCUCCCUCCUAAGGUGAGGACUGCGGGUUCGGGUCCCGUACGGAACG | ≤ 0.5
GUUCCGUUGGCGUAAUGGUAACGCGUCUCCCUCCUAAGGGGAAGACUGCGGGUUCGAGUCUCGUUCGGAACG | ≤ 0.5
GUUCCGUUGGCGUAAUGGUAACGCGUCUCCCUCCUAAGGUGAAGACUGCGGGUUCGAGUACCGUACGGAACG | 0.604
GUUCCGUUGGCGUAAUGGUAACGCGUCUCCCUCCUAAGGCGAAGACUGCGGGUUCGAGUCCCGCACGGAACG | 0.912
GUUCCGUUGGCGUAAUGGUAACGCGUCUCCCUCCUAAGGUGAAGACUGAGGGUUCGGGUCCUGUACGGAACG | ≤ 0.5
GUUCCGUUGGCGUAAUGGUAACGCGUCUCCCUCCUAAGGUGAAGGCUGCGGGUUCGAGUCCCGUACGGAACG | 0.816
GUUCCGUUGGCGUAAUGGUAACGCGUCUCCCUCCUAAGGUGAAGUCUGCGGGUUCGAGUCCCGUACGGAACG | 0.941
GUUCCGUUGGCGUAAUGGUAACGCGUCUCCCUCCUAAGGUGACGACUGCGGGUUCGAGUCCCGUACUGAACG | 0.724
GUUCCGUUGGCGUAAUGGUAACGCGUCUCCCUCCUAAGGCGAAGACUGCGGGUUCGAGUCCCGUACAGAACG | 0.846
GUUCCGUUGGCGUAAUGGUAACGCGUCUCCCUCCUAAGGUGAAGAGUGCGGGUUCGAGUCCCGUACGCAACG | ≤ 0.5
GUUCCGUUGGCGUAAUGGUAACGCGUCUCCCUCCUAAGGUGAAAACUGCGGGUUCGAGUCCCGUACGGAACG | 0.981
